# This is a sample that favours compounds with a hit; in the whole collection about 8.9% have one here.
# bCat nuc transl – modulators of beta-catenin nuclear translocation, primary screen, imaging, HeLa cells, immunofluorescence, high-content. hit rate 0.3% among 190,000. nuclear translocation activity, % at 5 µM;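 active = nuclear translocation activity above 50% at 5 µM, with a well cell count of 50 or more; inconclusive = wells under 50 cells across six images, flagged as toxic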;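 note: per-cell ratio of nuclear to cytoplasmic median beta-catenin stain intensity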
#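 Technique: fluorescence imaging of beta-catenin antibody stain plus DAPI / Material: human HeLa cell line / Incubation: compound treatment 24 h, 37°C, 5% CO2 / Read-out basis: % activation of per-cell nuclear versus cytoplasmic median beta-catenin signal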
# MT stabilizer – microtubule stabilizers in HeLa cells, primary screen, imaging, high-content imaging. % tubulin-high responders, % at 10 µM. hit rate 0.83% among 200,000. AID 2205, 2009. HeLa tubulin immunostaining HCS, 24 h; share of cells brighter than vehicle mean+2SD;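 active = plate Z-score above 3 for both tubulin-high and condensed-nucleus cell shares, with cell loss under 80%, at 10 µM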;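 note: anti alpha tubulin signal scored within the nucleus-defined area of each cell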
# Dynein cargo inh – inhibitors of GR-EGFP nuclear translocation, primary screen, dynein cargo transport inhibitor project, imaging, high-content, 3617.4 mouse cells | test concentration mostly 20 µM; stimulated with dexamethasone, 1 µM; hits give low values | z-score, hits read low | hit rate 0.47% among 220,000 | AID 1381, 2008;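 active = plate z-score of nuclear minus cytoplasmic receptor signal below a set negative limit, without overly bright fluorescence or cell loss, cut at about -3.5 in these data, passing the limit was not always enough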;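 note: z-score of nuclear minus cytoplasmic ring GR-EGFP intensity difference per well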
#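 Buffer or medium: tet-free medium with charcoal-stripped serum / Also added: dexamethasone agonist, 1.0 µM final, for 30 min / Timing: induction 48 h, compound 1 h, agonist 30 min / Measured by: high-content fluorescence imaging after fixation / Read-out: nuclear-to-cytoplasmic GR-EGFP distribution per well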
# HSV augment – enhancers of HSV replication in host cells, fold increase, host cell viability; HSV replication augmentation in cells; hit rate 0.005% among 220,000; maximum fold increase; in the data active = maximum fold increase above about 1.5; inconclusive = no clear call, values can overlap the other calls; tested in PC3 cells
# Lmaj promast – Leishmania major promastigote growth inhibition, primary screen; Leishmania major promastigotes, resazurin fluorescence viability; inhibition, % at 10 µM; hit rate 9% among 200,000; AID 1063, 2008; in the data active = inhibition above about 50%;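 note: promastigotes grown with compound for 44 hours at 28 °C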
# Dynein inh conf – dynein cargo transport inhibitors, GR-EGFP translocation, confirmation, imaging, high-content imaging, GR-EGFP cells | 3617.4 GR-EGFP nuclear translocation imaging, dexamethasone-induced | hit rate 69% among 1,000 | AID 463116, 2010 | shares compounds with Dynein cargo inh | calls only at 20 µM;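 active = inhibition of receptor movement into the nucleus at or above a set limit in both runs, with normal cell brightness and cell count; inconclusive = limit reached in only one run, brightness and count normal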;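 note: dexamethasone at 1 µM final in well for 30 min; nuclear minus cytoplasmic GR-EGFP mean intensity difference in channel 2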
# Hits are given with their value; 0 = inactive; ? = inconclusive; - = not tested or not shown; + = active, no number.
SMILES,bCat nuc transl,MT stabilizer,Dynein cargo inh,HSV augment,Lmaj promast,Dynein inh conf
CCOc1cc(/C=C\[N+](=O)[O-])ccc1OCC(=O)N1CCOCC1,0,0,-5.7,0,0,+
O=C(/C=C/c1ccc(N2CCCCC2)c([N+](=O)[O-])c1)c1ccc(O)cc1,0,0,-3.66,0,99.9,+
CCc1ccccc1NC(=O)CN(C)C(=O)CSc1nnc(Nc2cccc(C)c2)s1,0,0,0,0,0,-
O=C(N/N=C\C=C\c1ccc2c(c1)OCO2)c1cccnc1,0,0,0,0,0,-
COc1ccc(CN(CCC(c2ccccc2)c2ccc(OC(C)C)cc2)C(=O)CCl)cc1OC (stereo unspecified),0,0,-6.9,0,100.0,+
COc1ccc2oc(=O)c(-c3nc(C)cs3)cc2c1,0,0,0,0,0,-
COc1ccccc1C(=O)/C=C/c1ccc(N2CCCCC2)c([N+](=O)[O-])c1,0,0,-5.35,0,98.3,+
CCN(C(=O)CN(C)Cc1c(F)cccc1Cl)c1c(N)n(Cc2ccccc2)c(=O)[nH]c1=O,0,0,0,0,0,-
CCOC(=O)CC1C(=O)NCCN1c1nc2ccc(C)cn2c(=O)c1/C=C1\SC(=S)N(CC(C)C)C1=O (stereo unspecified),0,-,0,-,-,0
CN=c1c([N+](=O)[O-])nn(-c2ccc3c(c2)OCCO3)n1O,0,0,0,0,0,-
CCCn1nc(C(=O)Nc2ccc(S(=O)(=O)Nc3ncccn3)cc2)c2ccccc2c1=O,0,-,0,0,-,-
O=C(NCCNC(=O)c1cccs1)c1ccco1,-,0,0,0,0,-
O=C(Oc1ccccc1)c1cccc(COC(=O)c2cnccn2)c1,-,0,0,0,0,0
O=c1cnnc(N/N=C/c2ccccn2)[nH]1,0,-,0,0,-,-
O=C(NC(=S)Nc1ccc(-c2ccc(CO)o2)cc1)c1cccs1,0,0,-6.6,0,0,0
COc1ccccc1NS(=O)(=O)c1cccc(N2CC(O)=C(c3ccccc3)C2=N)c1,0,0,0,0,0,-
CC[n+]1c(/C=C/C=C/N(C(C)=O)c2ccccc2)sc2ccccc21,-,0,-3.9,-,0,+
O=C(O)/C(=C1/OC(=O)c2ccccc21)c1ccccc1,0,0,0,0,0,-
O=C(c1cc2c(s1)CCC2)N1C(=O)c2ccccc2S1(=O)=O,0,0,0,0,0,-
COC(=O)c1cc(=O)n(CCc2ccccc2F)c(=Nc2ccc(F)c(Cl)c2)s1,-,0,-4,0,98.6,+
COc1ccccc1N/C=C/c1onc(C)c1[N+](=O)[O-],0,0,0,-,0,-
Cc1[nH]c2ccccc2c1/C=N/Nc1ccc([N+](=O)[O-])cc1,0,0,0,?,0,0
COc1ccc(-n2cccc2/C=C/[N+](=O)[O-])cc1,0,0,-3.8,0,100,+
CCOC(=O)/C(=C\c1cccnc1)C(=O)c1cc(C(C)=O)c(Nc2ccccc2)s1,0,0,-5.68,0,100.2,+
Cc1cc(Cl)n2c(nc3ccccc32)c1C#N,106.5,0,-5.22,0,100.5,+
SMILES,bCat nuc transl,MT stabilizer,Dynein cargo inh,HSV augment,Lmaj promast,Dynein inh conf
O=C(Cc1ccc(Cl)cc1)Nc1ccccc1Sc1ccccc1,-,0,0,0,0,-
CCN(CC)c1ccc(/C=C/c2cc(-c3ccccc3)c3ccccc3n2)cc1,-,-,0,?,-,0
c1ccc(Cn2nnc3c(N4CCN(Cc5ccc6c(c5)OCO6)CC4)ncnc32)cc1,0,0,0,0,0,-
Cc1cc(C)n(-c2nnc(C)c(=O)[nH]2)n1,0,0,0,0,0,-
COc1ccc2nc(N3CCCC3)c(C#N)cc2c1,-,0,-4.17,0,0,0
CSc1nc2ccc(NC(=O)C3CC(=O)N(Cc4ccco4)C3)cc2s1 (stereo unspecified),-,0,0,0,0,-
COc1ccc(C2C=C(c3ccccc3)Nc3nc(NC(C)=O)nn32)cc1 (stereo unspecified),0,0,0,0,0,-
COc1ccc(NC(=O)c2oc3cc(C)c(C)cc3c2C)c(OC)c1,0,0,-4,0,0,0
COc1ccccc1C(O)P(=O)(OC1CCCCC1)OC1CCCCC1 (stereo unspecified),0,-,0,0,-,-
CS(=O)(=O)c1cc([N+](=O)[O-])c(Sc2nc3ccccc3[nH]2)c([N+](=O)[O-])c1,0,0,-3.58,0,0,+
O=C(CCl)N1N=C(c2ccco2)CC1c1cccs1 (stereo unspecified),0,0,-4.3,0,90.0,+
CCOC(=O)c1c(-c2ccc(C)cc2)csc1NC(=O)/C(C#N)=C/c1ccc(O)c(OC)c1,0,0,0,?,0,0
Cc1ccc(Nc2ncnc(N)n2)cc1,0,0,0,0,0,-
Nc1ccc(-c2ccc(N)cc2C(F)(F)F)c(C(F)(F)F)c1,0,0,0,0,0,-
CCC(=O)Nc1cccc(C(=O)/C=C/c2ccc(F)cc2)c1,0,0,-4.79,0,100.4,+
COc1cccc(/C=N/NC(=O)c2ccc(=O)[nH]n2)c1O,0,-,0,0,-,-
O=C(Cc1ccccc1)Nc1cccc(N2C(=O)C=CC2=O)c1,0,0,-4.71,-,0,+
CCOC(=O)COc1c(OC)cc(Cl)cc1C1Nc2ccccc2C(=O)N1c1ccccc1 (stereo unspecified),0,0,0,0,0,-
O=[N+]([O-])c1ccc(Cl)c(/C=N/n2c(-c3cccnc3)n[nH]c2=S)c1,0,0,0,0,0,-
O=C(CSCc1nc2ccccc2[nH]1)Nc1ccc2ccccc2c1,0,0,0,0,0,-
OC(CNCCc1ccc(Cl)cc1)COc1ccc2ccccc2c1 (stereo unspecified),0,0,-8.2,0,83,0
CCOc1ccc2[nH]cc(C(=O)N3CCN(C4CCCCC4)CC3)c(=O)c2c1,-,0,0,0,0,-
CC1(C)CC2CC(C)(CN2C(=O)c2ccc([N+](=O)[O-])cc2)C1 (stereo unspecified),0,0,0,0,0,-
NC(=O)/C=C/C(=O)Nc1ccc(Cl)cc1,0,0,-3.68,0,0,0
O=C(CSc1ccc(Cl)cc1)Nc1ccc(N2CCN(c3ccccc3)CC2)c(F)c1,-,0,0,0,0,-
Nc1ccc2c3c(cccc13)C(=O)N(c1ccccc1)C2=O,0,0,-5,?,0,+
